# Laboratory results as given in ChEMBL document CHEMBL1949587 (Bioorg Med Chem, 2012).
# Assays:
# HUVEC [1] = assay: Antiangiogenic activity in HUVEC co-cultured with fibroblasts assessed as inhibition of capillary-like tube formation at 4 uM after 11 days by microscopic staining method relative to control; type: functional; conditions: Homo sapiens, 264 h
# Procedure, shortened: (§1)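 Commercial co-culture kit of HUVEC and fibroblasts, given compound at final 4 or 20 μM and held at 37 °C, 5% CO₂ for 11 days. Tubes fixed with 70% ethanol and stained for CD31, then photographed under a microscope. Tube area quantified by image analysis and inhibition calculated against control taken as 100%.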
# HUVEC [2] = assay: Antiangiogenic activity in HUVEC co-cultured with fibroblasts assessed as inhibition of capillary-like tube formation at 20 uM after 11 days by microscopic staining method relative to control; type: functional; conditions: Homo sapiens, 264 h; procedure, shortened: as §1
# [3] = Apparent oral clearance in nude mouse at 30 mg/kg, po by LC-MS/MS analysis; type: ADME, organism-based; parameters: dose 30 mg/kg, route oral; conditions: in vivo
# Procedure, shortened: (§2)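 Female nude mice given single oral dose in DMSO/Cremophor EL/1% Tween 80 (1:1:8 v/v/v) by stomach sonde. Blood taken at 30 min, 1, 2, 4, 7 and 24 h (n = 2/time point). Plasma precipitated with CH3CN/MeOH plus internal standard, filtered, measured by LC-MS/MS (LLOQ 20 ng/mL). Parameters by non-compartmental analysis; CL given as CL/F.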
# [4] = Half life in nude mouse at 30 mg/kg, po by LC-MS/MS analysis; type: ADME, organism-based; parameters: dose 30 mg/kg, route oral; conditions: in vivo; procedure, shortened: as §2
# [5] = AUC (0 to 24 hrs) in nude mouse at 30 mg/kg, po by LC-MS/MS analysis; type: ADME, organism-based; parameters: time < 24 hr, dose 30 mg/kg, route oral; conditions: plasma
# [6] = Antiproliferative activity against human COLO320DM cells assessed as cell growth inhibition; type: cell-based; conditions: COLO 320DM
# DLD-1 = assay: Antiproliferative activity against human DLD1 cells assessed as cell growth inhibition; type: cell-based
# HT-29 = assay: Antiproliferative activity against human HT-29 cells assessed as cell growth inhibition; type: cell-based
# MCF7 = assay: Antiproliferative activity against human MCF7 cells assessed as cell growth inhibition; type: cell-based
# IGROV-1 = assay: Antiproliferative activity against human IGROV1 cells assessed as cell growth inhibition; type: cell-based
# [7] = Antiproliferative activity against human IGROV1/T8 cells assessed as cell growth inhibition; type: cell-based; conditions: IGROV-1
# CWR22R = assay: Antiproliferative activity against human 22Rv1 cells assessed as cell growth inhibition; type: cell-based
# ASPC1 = assay: Antiproliferative activity against human AsPC1 cells assessed as cell growth inhibition; type: cell-based
# CAPAN-1 = assay: Antiproliferative activity against human Capan1 cells assessed as cell growth inhibition; type: cell-based
# MKN-45 = assay: Antiproliferative activity against human MKN45 cells assessed as cell growth inhibition; type: cell-based
# Huh-7 = assay: Antiproliferative activity against human HuH7 cells assessed as cell growth inhibition; type: cell-based
# C32 = assay: Antiproliferative activity against human C32 cells assessed as cell growth inhibition; type: cell-based
# [8] = Antiproliferative activity against human 10C9 cells assessed as cell growth inhibition; type: cell-based
# CEM/C2 = assay: Antiproliferative activity against human CEM/C2 cells assessed as cell growth inhibition; type: cell-based
# [9] = biological target: Tyrosine-protein kinase receptor UFO (Homo sapiens, UniProt P30530); assay: Inhibition of AXL
# [10] = biological target: Macrophage-stimulating protein receptor (Homo sapiens, UniProt Q04912); assay: Inhibition of RON
# [11] = biological target: Leukocyte tyrosine kinase receptor (Homo sapiens, UniProt P29376); assay: Inhibition of LTK
# Ephrin type-A receptor 2 = Ephrin type-A receptor 2 (Homo sapiens, UniProt P29317); assay: Inhibition of EPHA2
# [12] = biological target: Fibroblast growth factor receptor 2 (Homo sapiens, UniProt P21802); assay: Inhibition of FGFR2
# [13] = biological target: Hepatocyte growth factor receptor (Homo sapiens, UniProt P08581); assay: Inhibition of MET
# [14] = biological target: Receptor-type tyrosine-protein kinase FLT3 (Homo sapiens, UniProt P36888); assay: Inhibition of FLT3
# [15] = biological target: Insulin-like growth factor 1 receptor (Homo sapiens, UniProt P08069); assay: Inhibition of IGF1R
# [16] = biological target: Epithelial discoidin domain-containing receptor 1 (Homo sapiens, UniProt Q08345); assay: Inhibition of DDR1
# [17] = Inhibition of PDGFR
# [18] = biological target: Tyrosine-protein kinase Yes (Homo sapiens, UniProt P07947); assay: Inhibition of YES
# [19] = biological target: Tyrosine-protein kinase Fyn (Homo sapiens, UniProt P06241); assay: Inhibition of Fyn
# [20] = biological target: Tyrosine-protein kinase Lyn (Homo sapiens, UniProt P07948); assay: Inhibition of Lyn
# [21] = biological target: Tyrosine-protein kinase Lck (Homo sapiens, UniProt P06239); assay: Inhibition of LCK
# Focal adhesion kinase 1 = Focal adhesion kinase 1 (Homo sapiens, UniProt Q05397); assay: Inhibition of FAK
# [22] = biological target: Protein-tyrosine kinase 6 (Homo sapiens, UniProt Q13882); assay: Inhibition of BRK
# [23] = Inhibition of PKA
# [24] = biological target: Glycogen synthase kinase-3 beta (Homo sapiens, UniProt P49841); assay: Inhibition of GSK3-beta
# [25] = biological target: Cyclin-dependent kinase 2 (Homo sapiens, UniProt P24941); assay: Inhibition of CDK2
# NCI-H460 = assay: Antiproliferative activity against PTX-resistant human NCI-H460 cells assessed as cell growth inhibition; type: cell-based
# A549 = assay: Antiproliferative activity against human A549 cells assessed as cell growth inhibition; type: cell-based
# Calu-6 = assay: Antiproliferative activity against human Calu6 cells assessed as cell growth inhibition; type: cell-based
# T47D = assay: Antiproliferative activity against human T47D cells assessed as cell growth inhibition; type: cell-based
# HepG2 = assay: Antiproliferative activity against human HepG2 cells assessed as cell growth inhibition; type: cell-based
# [26] = Antiproliferative activity against human Huh1 cells assessed as cell growth inhibition; type: cell-based; conditions: HuH-1
# HUVEC [27] = assay: Antiangiogenic activity in HUVEC assessed as inhibition of VEGF-induced cell proliferation after 4 days; type: functional, cell-based; conditions: Homo sapiens, 96 h
# Procedure, shortened: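 HUVECs maintained in RPMI1640 with 10% FCS, 50 μg/mL heparin and ECGS, then seeded at 3000 cells/well in RPMI1640 with 5% FCS and 20 ng/mL VEGF, with compound at serially diluted concentrations. Incubated at 37 °C, 5% CO₂. Read-out is Cell Counting Kit-8, absorbance at 450 nm. Inhibition = (1−T/C)×100 against untreated control.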
# HCT-116 = assay: Antiproliferative activity against human HCT116 cells; type: cell-based
# [28] = biological target: Vascular endothelial growth factor receptor 2 (Homo sapiens, UniProt P35968); assay: Inhibition of VEGFR2
# [29] = Clearance in mouse liver microsome at 5 uM after 60 mins by LC-MS/MS analysis; type: ADME; conditions: liver microsomes, read-out: CLH
# Procedure, shortened: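 Test compound at 5 µM incubated with mouse liver microsomes, 1.0 mg protein/mL, in 50 mM potassium phosphate pH 7.4 at 37 °C. Started by adding NADPH generating system (glucose 6-phosphate 3.2 mM, β-NADP 2.6 mM, MgCl2 6.5 mM). Substrate depletion measured against internal standard. Intrinsic clearance is the first-order decay constant normalized to protein.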
# Chain of Tyrosine-protein kinase Fyn (P06241 whole entry): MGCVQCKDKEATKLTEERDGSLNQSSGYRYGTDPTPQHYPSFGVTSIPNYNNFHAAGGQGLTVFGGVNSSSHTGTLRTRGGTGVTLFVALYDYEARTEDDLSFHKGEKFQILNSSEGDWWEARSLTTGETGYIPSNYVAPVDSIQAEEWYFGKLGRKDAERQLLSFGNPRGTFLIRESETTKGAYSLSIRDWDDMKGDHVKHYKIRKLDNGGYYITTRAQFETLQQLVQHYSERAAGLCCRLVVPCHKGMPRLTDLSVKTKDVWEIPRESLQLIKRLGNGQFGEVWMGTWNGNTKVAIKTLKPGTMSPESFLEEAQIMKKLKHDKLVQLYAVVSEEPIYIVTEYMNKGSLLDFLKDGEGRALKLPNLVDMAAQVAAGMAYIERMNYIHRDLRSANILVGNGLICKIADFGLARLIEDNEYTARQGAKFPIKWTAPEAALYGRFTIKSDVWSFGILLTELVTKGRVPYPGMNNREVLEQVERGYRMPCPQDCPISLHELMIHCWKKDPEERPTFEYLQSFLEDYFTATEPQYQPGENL
# Chain of Vascular endothelial growth factor receptor 2 (P35968 whole entry): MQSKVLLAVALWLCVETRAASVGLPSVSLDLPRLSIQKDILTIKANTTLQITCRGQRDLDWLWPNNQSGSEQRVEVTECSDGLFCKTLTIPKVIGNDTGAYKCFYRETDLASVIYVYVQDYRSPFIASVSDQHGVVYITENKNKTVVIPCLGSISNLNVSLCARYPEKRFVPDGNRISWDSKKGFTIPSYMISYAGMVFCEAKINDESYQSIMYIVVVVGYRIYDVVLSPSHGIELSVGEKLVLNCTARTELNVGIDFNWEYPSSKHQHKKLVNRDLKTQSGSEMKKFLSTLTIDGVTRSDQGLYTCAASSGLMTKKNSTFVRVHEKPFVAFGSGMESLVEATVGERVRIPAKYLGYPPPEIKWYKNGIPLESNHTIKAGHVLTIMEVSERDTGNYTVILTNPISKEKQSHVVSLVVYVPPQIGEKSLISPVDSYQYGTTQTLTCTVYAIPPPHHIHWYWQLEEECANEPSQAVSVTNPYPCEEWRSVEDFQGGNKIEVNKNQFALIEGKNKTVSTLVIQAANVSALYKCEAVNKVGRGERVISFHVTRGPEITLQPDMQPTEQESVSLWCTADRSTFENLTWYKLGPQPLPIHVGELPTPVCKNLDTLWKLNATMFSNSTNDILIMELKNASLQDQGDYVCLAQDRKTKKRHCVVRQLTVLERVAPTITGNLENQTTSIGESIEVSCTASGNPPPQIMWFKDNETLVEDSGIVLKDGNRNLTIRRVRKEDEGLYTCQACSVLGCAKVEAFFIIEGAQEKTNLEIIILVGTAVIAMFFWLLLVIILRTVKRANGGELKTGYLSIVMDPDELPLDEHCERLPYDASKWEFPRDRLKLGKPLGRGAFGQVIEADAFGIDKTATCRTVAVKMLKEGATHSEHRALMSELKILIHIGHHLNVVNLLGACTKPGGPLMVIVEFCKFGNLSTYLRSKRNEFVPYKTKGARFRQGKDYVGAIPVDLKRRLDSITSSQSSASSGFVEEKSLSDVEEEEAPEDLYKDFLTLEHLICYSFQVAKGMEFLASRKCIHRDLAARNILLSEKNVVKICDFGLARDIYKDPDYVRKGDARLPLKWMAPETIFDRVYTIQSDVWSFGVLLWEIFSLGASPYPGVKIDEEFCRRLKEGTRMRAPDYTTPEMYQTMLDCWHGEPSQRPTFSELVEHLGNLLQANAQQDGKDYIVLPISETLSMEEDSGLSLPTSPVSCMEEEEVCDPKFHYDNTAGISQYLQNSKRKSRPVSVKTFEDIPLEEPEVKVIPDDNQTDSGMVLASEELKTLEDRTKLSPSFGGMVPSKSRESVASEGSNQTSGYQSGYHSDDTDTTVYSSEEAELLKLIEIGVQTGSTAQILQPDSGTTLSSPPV
# Chain of Hepatocyte growth factor receptor (P08581 whole entry): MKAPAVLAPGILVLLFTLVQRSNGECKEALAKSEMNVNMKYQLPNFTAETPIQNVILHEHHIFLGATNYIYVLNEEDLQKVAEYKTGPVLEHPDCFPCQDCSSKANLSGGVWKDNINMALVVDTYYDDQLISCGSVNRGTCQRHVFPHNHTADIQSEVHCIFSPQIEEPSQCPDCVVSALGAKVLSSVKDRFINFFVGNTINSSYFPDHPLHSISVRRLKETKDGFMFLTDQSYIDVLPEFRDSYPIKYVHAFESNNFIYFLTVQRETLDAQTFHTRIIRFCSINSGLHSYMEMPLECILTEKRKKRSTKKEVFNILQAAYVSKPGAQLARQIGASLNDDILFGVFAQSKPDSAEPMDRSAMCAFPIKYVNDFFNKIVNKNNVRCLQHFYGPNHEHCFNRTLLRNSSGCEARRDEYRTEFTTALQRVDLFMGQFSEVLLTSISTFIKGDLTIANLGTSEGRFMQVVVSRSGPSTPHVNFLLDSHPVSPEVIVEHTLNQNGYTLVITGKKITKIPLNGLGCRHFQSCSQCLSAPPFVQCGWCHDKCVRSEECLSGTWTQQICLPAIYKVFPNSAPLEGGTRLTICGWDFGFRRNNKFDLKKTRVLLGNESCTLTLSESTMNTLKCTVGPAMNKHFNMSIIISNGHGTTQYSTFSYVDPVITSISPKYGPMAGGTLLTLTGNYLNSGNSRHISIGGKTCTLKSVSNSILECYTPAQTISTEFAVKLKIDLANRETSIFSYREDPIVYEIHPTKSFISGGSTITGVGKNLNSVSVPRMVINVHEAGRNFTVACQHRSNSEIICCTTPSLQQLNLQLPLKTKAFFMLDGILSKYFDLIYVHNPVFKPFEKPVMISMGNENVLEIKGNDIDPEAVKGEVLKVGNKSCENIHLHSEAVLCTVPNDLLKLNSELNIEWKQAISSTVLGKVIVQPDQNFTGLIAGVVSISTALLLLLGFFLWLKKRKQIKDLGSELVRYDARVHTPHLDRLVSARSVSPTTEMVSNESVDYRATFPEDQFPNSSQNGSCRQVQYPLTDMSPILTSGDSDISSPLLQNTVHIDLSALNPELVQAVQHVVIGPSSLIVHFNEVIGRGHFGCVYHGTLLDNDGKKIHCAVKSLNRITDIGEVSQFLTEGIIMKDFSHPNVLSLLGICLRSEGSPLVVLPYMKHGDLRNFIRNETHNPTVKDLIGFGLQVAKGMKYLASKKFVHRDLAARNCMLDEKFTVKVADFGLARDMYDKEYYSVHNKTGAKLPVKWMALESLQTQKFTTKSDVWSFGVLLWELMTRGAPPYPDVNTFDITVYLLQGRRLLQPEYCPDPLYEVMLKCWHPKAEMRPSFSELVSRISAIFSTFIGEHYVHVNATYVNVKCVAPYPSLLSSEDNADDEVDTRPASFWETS
# Chain of Focal adhesion kinase 1 (Q05397 whole entry): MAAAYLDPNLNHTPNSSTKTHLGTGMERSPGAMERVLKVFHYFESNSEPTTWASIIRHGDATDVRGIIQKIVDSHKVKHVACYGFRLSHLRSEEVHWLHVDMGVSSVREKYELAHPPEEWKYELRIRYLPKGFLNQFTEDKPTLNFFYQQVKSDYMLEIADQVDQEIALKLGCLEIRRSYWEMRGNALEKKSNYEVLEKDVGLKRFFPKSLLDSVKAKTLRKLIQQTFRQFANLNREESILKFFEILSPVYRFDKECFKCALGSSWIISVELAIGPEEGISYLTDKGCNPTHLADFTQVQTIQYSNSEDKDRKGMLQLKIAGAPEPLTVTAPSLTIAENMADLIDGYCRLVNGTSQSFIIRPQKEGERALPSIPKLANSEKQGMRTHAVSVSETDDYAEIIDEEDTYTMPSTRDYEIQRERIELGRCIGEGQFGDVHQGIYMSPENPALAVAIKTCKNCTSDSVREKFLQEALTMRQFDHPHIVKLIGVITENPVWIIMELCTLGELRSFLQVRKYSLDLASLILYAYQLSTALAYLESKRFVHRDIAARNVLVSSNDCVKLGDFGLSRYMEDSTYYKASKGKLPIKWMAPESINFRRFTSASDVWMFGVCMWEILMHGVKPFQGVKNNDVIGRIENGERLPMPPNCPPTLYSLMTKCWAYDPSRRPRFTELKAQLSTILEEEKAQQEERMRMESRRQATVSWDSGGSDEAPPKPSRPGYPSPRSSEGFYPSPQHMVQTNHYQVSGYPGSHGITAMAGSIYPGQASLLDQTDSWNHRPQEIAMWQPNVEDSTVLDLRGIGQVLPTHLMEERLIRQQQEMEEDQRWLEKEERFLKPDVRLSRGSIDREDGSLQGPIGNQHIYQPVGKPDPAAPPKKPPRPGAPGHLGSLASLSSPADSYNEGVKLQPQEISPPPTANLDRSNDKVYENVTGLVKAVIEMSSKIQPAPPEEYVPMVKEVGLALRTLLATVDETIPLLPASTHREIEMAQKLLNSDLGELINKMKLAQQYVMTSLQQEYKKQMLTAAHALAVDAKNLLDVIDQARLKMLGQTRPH
# Chain of Glycogen synthase kinase-3 beta (P49841 whole entry): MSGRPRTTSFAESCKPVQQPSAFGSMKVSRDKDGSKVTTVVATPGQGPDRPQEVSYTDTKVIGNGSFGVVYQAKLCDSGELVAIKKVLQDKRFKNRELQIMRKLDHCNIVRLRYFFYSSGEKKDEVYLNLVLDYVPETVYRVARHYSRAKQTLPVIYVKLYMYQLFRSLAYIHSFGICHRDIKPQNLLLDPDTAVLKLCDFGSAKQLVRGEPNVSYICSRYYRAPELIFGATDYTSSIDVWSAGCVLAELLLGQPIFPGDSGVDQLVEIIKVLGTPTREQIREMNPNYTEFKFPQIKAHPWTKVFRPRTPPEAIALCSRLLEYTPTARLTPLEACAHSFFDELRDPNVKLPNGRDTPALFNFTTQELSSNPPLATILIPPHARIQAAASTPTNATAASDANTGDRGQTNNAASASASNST
smiles,measurement,setting,value
COc1ccc(C(=O)NC[C@H](O)CO)cc1/C=C/c1ccc(Cl)cc1,inhibition at 4 µM,HUVEC [1],41%
same,inhibition at 20 µM,HUVEC [2],93%
same,CL/F,[3],5.6 mL/min/kg
same,half-life,[4],8.5 h
same,AUC(0-t) at 24 h,[5],90200 ng·h/mL
same,IC50,[6],61 µM
same,IC50,DLD-1,28 µM
same,IC50,HT-29,16 µM
same,IC50,MCF7,63 µM
same,IC50,IGROV-1,1.4 µM
same,IC50,[7],12 µM
same,IC50,CWR22R,21 µM
same,IC50,ASPC1,63 µM
same,IC50,CAPAN-1,67 µM
same,IC50,MKN-45,26 µM
same,IC50,Huh-7,27 µM
same,IC50,C32,46 µM
same,IC50,[8],50 µM
same,IC50,CEM/C2,30 µM
same,IC50,[9],> 50 µM
same,IC50,[10],> 50 µM
same,IC50,[11],> 50 µM
same,IC50,Ephrin type-A receptor 2,> 50 µM
same,IC50,[12],> 50 µM
same,IC50,[13],> 50 µM
same,IC50,[14],> 50 µM
same,IC50,[15],> 50 µM
same,IC50,[16],> 50 µM
same,IC50,[17],> 50 µM
same,IC50,[18],> 50 µM
same,IC50,[19],> 50 µM
same,IC50,[20],> 50 µM
same,IC50,[21],> 50 µM
same,IC50,Focal adhesion kinase 1,> 50 µM
same,IC50,[22],> 50 µM
same,IC50,[23],> 50 µM
same,IC50,[24],> 50 µM
same,IC50,[25],> 50 µM
same,IC50,NCI-H460,30 µM
same,IC50,A549,18 µM
same,IC50,Calu-6,54 µM
same,IC50,T47D,7.2 µM
same,IC50,HepG2,28 µM
same,IC50,[26],30 µM
same,IC50,HUVEC [27],0.25 µM
same,IC50,HCT-116,21 µM
same,IC50,[28],> 50 µM
same,microsomal CLint at 5 µM,[29],12 µL/min/mg
COc1ccc(C(=O)NC[C@@H](O)CO)cc1/C=C/c1ccc(Cl)cc1,inhibition at 4 µM,HUVEC [1],38%
same,inhibition at 20 µM,HUVEC [2],86%
same,CL/F,[3],5.8 mL/min/kg
same,half-life,[4],7.8 h
same,AUC(0-t) at 24 h,[5],86400 ng·h/mL
same,IC50,[6],46 µM
same,IC50,DLD-1,19 µM
same,IC50,HT-29,10 µM
same,IC50,MCF7,65 µM
same,IC50,IGROV-1,0.92 µM
same,IC50,[7],9.5 µM
same,IC50,CWR22R,8.6 µM
same,IC50,ASPC1,55 µM
same,IC50,CAPAN-1,47 µM
same,IC50,MKN-45,5.7 µM
same,IC50,Huh-7,29 µM
same,IC50,C32,38 µM
same,IC50,[8],38 µM
same,IC50,CEM/C2,30 µM
same,IC50,[9],> 50 µM
same,IC50,[10],> 50 µM
same,IC50,[11],> 50 µM
same,IC50,Ephrin type-A receptor 2,> 50 µM
same,IC50,[12],> 50 µM
same,IC50,[13],> 50 µM
same,IC50,[14],> 50 µM
same,IC50,[15],> 50 µM
same,IC50,[16],> 50 µM
same,IC50,[17],> 50 µM
same,IC50,[18],> 50 µM
same,IC50,[19],> 50 µM
same,IC50,[20],> 50 µM
same,IC50,[21],> 50 µM
same,IC50,Focal adhesion kinase 1,> 50 µM
same,IC50,[22],> 50 µM
same,IC50,[23],> 50 µM
same,IC50,[24],> 50 µM
same,IC50,[25],> 50 µM
same,IC50,NCI-H460,19 µM
same,IC50,A549,13 µM
same,IC50,Calu-6,40 µM
same,IC50,T47D,4.5 µM
same,IC50,HepG2,16 µM
same,IC50,[26],30 µM
same,IC50,HUVEC [27],0.48 µM
same,IC50,HCT-116,13 µM
same,IC50,[28],> 50 µM
same,microsomal CLint at 5 µM,[29],7 µL/min/mg
